≈ marks a conversion by molar mass, not a printed value.
How the values were obtained:
[1] = Selectivity index, ratio of CC50 for human MT4 cells to EC50 for HIV1 3B; assay type: toxicity, cell-based; conditions: read-out: Ratio CC50/EC50
In short: (§1)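 MT-4 cells in RPMI 1640 with 10% heat-inactivated FCS, 2 mM L-glutamine, 0.1% bicarbonate and gentamicin, seeded at 6 × 10⁵ cells/mL final with virus or mock infection. Viability read by MTT after 5 days at 540 and 690 nm, using the median OD of three wells. CC50 is 50% loss of mock-infected OD540. EC50 is 50% inhibition of virus-induced CPE. SI = CC50/EC50. Mean ± SD of ≥2 experiments.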

[2] = Cytotoxicity against human MT4 cells after 5 days by MTT assay; assay type: cell-based; in short: as §1
[3] = tested on: Human immunodeficiency virus 1; assay: Antiviral activity against HIV1 3B infected in human MT4 cells after 5 days by MTT assay; assay type: functional, organism-based; conditions: Human immunodeficiency virus 1, 3B, MT4, 120 h; in short: as §1
[4] = tested on: Human immunodeficiency virus 2; assay: Antiviral activity against HIV2 ROD infected in human MT4 cells after 5 days by MTT assay; assay type: functional, organism-based; conditions: Human immunodeficiency virus 2, ISOLATE ROD, MT4, 120 h; in short: as §1
[5] = tested on: Respiratory syncytial virus; assay: Antiviral activity against RSV infected in human HeLa cell assessed as inhibition of virus-induced cytopathicity; assay type: functional, organism-based
[6] = tested on: Vesicular stomatitis virus; assay: Antiviral activity against VSV infected in human HeLa cell assessed as inhibition of virus-induced cytopathicity; assay type: functional, organism-based
[7] = tested on: Vesicular stomatitis virus; assay: Antiviral activity against VSV infected in human E6SM cell assessed as inhibition of virus-induced cytopathicity; assay type: functional, organism-based
[8] = tested on: Human immunodeficiency virus; assay: Antiviral activity against HIV SO6141 infected in human MT4 cells after 5 days by MTT assay; assay type: functional, organism-based; conditions: Human immunodeficiency virus 1, SO6141, MT4, 120 h; in short: as §1
[9] = Cytotoxicity against human E6SM cells by MTT assay; assay type: cell-based
Vaccinia virus = assay: Antiviral activity against Vaccina virus infected in human E6SM cell assessed as inhibition of virus-induced cytopathicity; assay type: functional, organism-based; conditions: Orthopoxvirus vaccinia
Sindbis virus = assay: Antiviral activity against Sindbis virus infected in african green monkey Vero cells assessed as inhibition of virus-induced cytopathicity; assay type: functional, organism-based
[10] = Cytotoxicity against african green monkey Vero cells by MTT assay; assay type: cell-based; conditions: chlorocebus sabaeus
[11] = Selectivity index, ratio of CC50 for human PBMC to EC50 for HIV1 3B
In short: (§2)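 PBMCs infected with HIV-1 IIIB and cultured with a range of compound concentrations. EC50 is 50% inhibition of supernatant p24 core antigen (ELISA) relative to drug-free culture. CC50 is 50% reduction in cell viability. SI = CC50/EC50. Mean ± SD of ≥2 experiments.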

Reovirus sp. = assay: Antiviral activity against Reovirus infected in african green monkey Vero cells assessed as inhibition of virus-induced cytopathicity; assay type: functional, organism-based
[12] = Cytotoxicity against human HeLa cells by MTT assay; assay type: cell-based
Punta Toro virus = assay: Antiviral activity against Punta Toro virus infected in african green monkey Vero cells assessed as inhibition of virus-induced cytopathicity; assay type: functional, organism-based
Human alphaherpesvirus 1 [13] = assay: Antiviral activity against HSV1 KOS infected in human E6SM cell assessed as inhibition of virus-induced cytopathicity; assay type: functional, organism-based; conditions: Human alphaherpesvirus 1, KOS
[14] = tested on: Human immunodeficiency virus 1; assay: Antiviral activity against HIV1 3B infected in human PBMC assessed as inhibition of viral p24 antigen production by ELISA; assay type: functional, organism-based; conditions: Human immunodeficiency virus 1, 3B; in short: as §2
[15] = tested on: Simian immunodeficiency virus; assay: Antiviral activity against SIV MAC251 infected in human MT4 cells after 5 days by MTT assay; assay type: functional, organism-based; conditions: MAC251, MT4, 120 h; in short: as §1
Human alphaherpesvirus 1 [16] = assay: Antiviral activity against TK-deficient acyclovir-resistant HSV1 KOS infected in human E6SM cell assessed as inhibition of virus-induced cytopathicity; assay type: functional, organism-based; conditions: Human alphaherpesvirus 1, KOS
[17] = Cytotoxicity against human PBMC after 5 days by MTT assay; assay type: cell-based; in short: as §2
Human alphaherpesvirus 2 = assay: Antiviral activity against HSV2 G infected in human E6SM cell assessed as inhibition of virus-induced cytopathicity; assay type: functional, organism-based; conditions: Human alphaherpesvirus 2, strain G
Human respirovirus 3 = assay: Antiviral activity against Parainfluenza virus 3 infected in african green monkey Vero cells assessed as inhibition of virus-induced cytopathicity; assay type: functional, organism-based; conditions: Human respirovirus 3, Vero

| Compound | selectivity ratio [1] | CC50 at 120 h [2] | EC50 [3] | EC50 [4] | further results |
| --- | --- | --- | --- | --- | --- |
| C=C[n+]1ccc(-c2cc[n+](Cc3cc(C[n+]4ccc(-c5cc[n+](C=C)cc5)cc4)cc(C[n+]4ccc(-c5cc[n+](C=C)cc5)cc4)c3)cc2)cc1 | < 1 | 33.4 µM | > 33.4 µM | > 33.4 µM | – |
| C[n+]1ccc(-c2cc[n+](C)cc2)cc1 | < 1 | 25.2 µM | > 25.2 µM | > 25.2 µM | – |
| NCCC[n+]1ccc(-c2ccncc2)cc1 | < 1 | > 346 µM | > 346 µM | > 346 µM | – |
| CC[n+]1ccc(-c2cc[n+](Cc3cc(CO)cc(C[n+]4ccc(-c5cc[n+](CC)cc5)cc4)c3)cc2)cc1 | < 1 | 10.6 µM | > 10.6 µM | > 10.6 µM | – |
| CC[n+]1ccc(-c2ccncc2)cc1 | < 1 | 281 µM | > 282 µM | > 282 µM | – |
| C=C[n+]1ccc(-c2ccncc2)cc1 | < 1 | 15.9 µM | > 15.9 µM | > 15.9 µM | – |
| C=C[n+]1ccc(-c2cc[n+](CCc3ccc([N+](=O)[O-])cc3)cc2)cc1 | < 1 | 0.4 µM | > 0.4 µM | > 0.4 µM | – |
| CC[n+]1ccc(-c2cc[n+](Cc3cc(C[n+]4ccc(-c5cc[n+](CC)cc5)cc4)cc(C[n+]4ccc(-c5cc[n+](Cc6cc(C[n+]7ccc(-c8cc[n+](Cc9cc(C[n+]%10ccc(-c%11cc[n+](CC)cc%11)cc%10)cc(C[n+]%10ccc(-c%11cc[n+](CC)cc%11)cc%10)c9)cc8)cc7)cc(-[n+]7ccc(-c8cc[n+](-c9cc(C[n+]%10ccc(-c%11cc[n+](Cc%12cc(C[n+]%13ccc(-c%14cc[n+](CC)cc%14)cc%13)cc(C[n+]%13ccc(-c%14cc[n+](CC)cc%14)cc%13)c%12)cc%11)cc%10)cc(C[n+]%10ccc(-c%11cc[n+](Cc%12cc(C[n+]%13ccc(-c%14cc[n+](CC)cc%14)cc%13)cc(C[n+]%13ccc(-c%14cc[n+](CC)cc%14)cc%13)c%12)cc%11)cc%10)c9)cc8)cc7)c6)cc5)cc4)c3)cc2)cc1.F[P-](F)(F)(F)(F)F.F[P-](F)(F)(F)(F)F.F[P-](F)(F)(F)(F)F.F[P-](F)(F)(F)(F)F.F[P-](F)(F)(F)(F)F.F[P-](F)(F)(F)(F)F.F[P-](F)(F)(F)(F)F.F[P-](F)(F)(F)(F)F.F[P-](F)(F)(F)(F)F.F[P-](F)(F)(F)(F)F.F[P-](F)(F)(F)(F)F.F[P-](F)(F)(F)(F)F.F[P-](F)(F)(F)(F)F.F[P-](F)(F)(F)(F)F.F[P-](F)(F)(F)(F)F.F[P-](F)(F)(F)(F)F.F[P-](F)(F)(F)(F)F.F[P-](F)(F)(F)(F)F.F[P-](F)(F)(F)(F)F.F[P-](F)(F)(F)(F)F.F[P-](F)(F)(F)(F)F.F[P-](F)(F)(F)(F)F.F[P-](F)(F)(F)(F)F.F[P-](F)(F)(F)(F)F.F[P-](F)(F)(F)(F)F.F[P-](F)(F)(F)(F)F | 13.3 | > 18.6 µM | 1.4 µM | 9.82 µM | EC50 [5]: 50 µg/mL; EC50 [6]: > 50 µg/mL; EC50 [7]: > 50 µg/mL; EC50 [8]: 1.23 µM; MCC [9]: > 50 µg/mL; EC50 (Vaccinia virus): > 50 µg/mL; EC50 (Sindbis virus): > 50 µg/mL; MCC [10]: > 50 µg/mL; Ratio CC50/EC50 [11]: <1; EC50 (Reovirus sp.): > 50 µg/mL; MCC [12]: > 50 µg/mL; EC50 (Punta Toro virus): > 50 µg/mL; EC50 (Human alphaherpesvirus 1 [13]): 6 µg/mL; EC50 [14]: > 0.52 µg/mL; EC50 [15]: ≥ 0.49 µM; EC50 (Human alphaherpesvirus 1 [16]): 30 µg/mL; CC50 at 120 h [17]: 0.52 µg/mL; EC50 (Human alphaherpesvirus 2): 50 µg/mL; EC50 (Human respirovirus 3): > 50 µg/mL |
| CC[n+]1ccc(-c2cc[n+](Cc3ccc(CBr)cc3)cc2)cc1 | < 1 | 0.9 µM | > 0.9 µM | > 0.9 µM | – |
| NC(=O)c1ncn([C@@H]2O[C@H](CO)[C@@H](O)[C@H]2O)n1 [RIBAVIRIN] | – | – | – | – | EC50 [6]: 48 µg/mL (≈ 197 µM); EC50 [7]: > 400 µg/mL; MCC [9]: > 400 µg/mL; EC50 (Vaccinia virus): 48 µg/mL (≈ 197 µM); EC50 (Sindbis virus): > 400 µg/mL; MCC [10]: > 400 µg/mL; EC50 (Reovirus sp.): 80 µg/mL (≈ 328 µM); MCC [12]: > 400 µg/mL; EC50 (Human alphaherpesvirus 1 [13]): > 400 µg/mL; EC50 (Human alphaherpesvirus 1 [16]): > 400 µg/mL; EC50 (Human alphaherpesvirus 2): > 400 µg/mL |
| NCCC[n+]1ccc(-c2cc[n+](Cc3ccccc3)cc2)cc1 | < 1 | 0.9 µM | > 0.9 µM | > 0.9 µM | – |
| BrCC[n+]1ccc(-c2ccncc2)cc1 | < 1 | 79.2 µM | > 79.2 µM | > 79.2 µM | – |
| NCCC[n+]1ccc(-c2cc[n+](CCCN)cc2)cc1 | < 1 | 3.3 µM | > 3.3 µM | > 3.3 µM | – |
| C=C[n+]1ccc(-c2cc[n+](C)cc2)cc1 | < 1 | 26.1 µM | > 26.1 µM | > 26.1 µM | – |
| CCC[n+]1ccc(-c2ccncc2)cc1 | < 1 | > 363 µM | > 363 µM | > 363 µM | – |
| OCc1cc(CO)cc(-[n+]2ccc(-c3cc[n+](-c4cc(CO)cc(CO)c4)cc3)cc2)c1 | < 1 | 2.7 µM | > 2.7 µM | > 2.7 µM | – |
| BrCc1cc(CBr)cc(-[n+]2ccc(-c3cc[n+](-c4cc(CBr)cc(CBr)c4)cc3)cc2)c1 | < 1 | > 148 µM | > 148 µM | > 148 µM | – |
| OCC[n+]1ccc(-c2cc[n+](Cc3cc(C[n+]4ccc(-c5cc[n+](CCO)cc5)cc4)cc(C[n+]4ccc(-c5cc[n+](CCO)cc5)cc4)c3)cc2)cc1 | 3.11 | > 104 µM | 33.3 µM | > 104 µM | EC50 [8]: > 104 µM; EC50 [15]: 37.7 µM |
| C[n+]1ccc(-c2cc[n+](CBr)cc2)cc1 | < 1 | 5.1 µM | > 5.1 µM | > 5.1 µM | – |
| BrCC[n+]1ccc(-c2cc[n+](CCBr)cc2)cc1 | 3.5 | 20.6 µM | 5.88 µM | > 20.6 µM | EC50 [15]: > 20.6 µM |
| C=C[n+]1ccc(-c2cc[n+](Cc3ccccc3)cc2)cc1 | < 1 | 2.7 µM | > 2.7 µM | > 2.7 µM | – |
| O=c1[nH]c(=O)n([C@H]2C[C@H](O)[C@@H](CO)O2)cc1/C=C/Br [BRIVUDINE] | – | – | – | – | EC50 [5]: > 400 µg/mL; EC50 [6]: > 400 µg/mL; EC50 [7]: > 400 µg/mL; MCC [9]: > 400 µg/mL; EC50 (Vaccinia virus): 9.6 µg/mL (≈ 28.8 µM); EC50 (Sindbis virus): > 400 µg/mL; MCC [10]: > 400 µg/mL; EC50 (Reovirus sp.): > 400 µg/mL; MCC [12]: > 400 µg/mL; EC50 (Punta Toro virus): > 400 µg/mL; EC50 (Human alphaherpesvirus 1 [13]): 0.384 µg/mL (≈ 1.15 µM); EC50 (Human alphaherpesvirus 1 [16]): > 400 µg/mL; EC50 (Human alphaherpesvirus 2): 80 µg/mL (≈ 240 µM); EC50 (Human respirovirus 3): > 400 µg/mL |
| CC[n+]1ccc(-c2cc[n+](Cc3cc(C[n+]4ccc(-c5cc[n+](CC)cc5)cc4)cc(C[n+]4ccc(-c5cc[n+](CC)cc5)cc4)c3)cc2)cc1 | < 1 | > 81.1 µM | > 81.1 µM | > 81.1 µM | – |
